Laboratory results taken from ChEMBL document CHEMBL1133075, “Synthesis and characterization of a novel class of protein tyrosine phosphatase inhibitors” (Bioorg Med Chem Lett, 2000).

Legend:
[1] = molecular target: T1, Tyrosine-protein phosphatase non-receptor type 1 (Homo sapiens, UniProt P18031); experiment: Compound was evaluated for the inhibition constant against Protein-tyrosine phosphatase (PTP1B )
T1 sequence (P18031 whole entry): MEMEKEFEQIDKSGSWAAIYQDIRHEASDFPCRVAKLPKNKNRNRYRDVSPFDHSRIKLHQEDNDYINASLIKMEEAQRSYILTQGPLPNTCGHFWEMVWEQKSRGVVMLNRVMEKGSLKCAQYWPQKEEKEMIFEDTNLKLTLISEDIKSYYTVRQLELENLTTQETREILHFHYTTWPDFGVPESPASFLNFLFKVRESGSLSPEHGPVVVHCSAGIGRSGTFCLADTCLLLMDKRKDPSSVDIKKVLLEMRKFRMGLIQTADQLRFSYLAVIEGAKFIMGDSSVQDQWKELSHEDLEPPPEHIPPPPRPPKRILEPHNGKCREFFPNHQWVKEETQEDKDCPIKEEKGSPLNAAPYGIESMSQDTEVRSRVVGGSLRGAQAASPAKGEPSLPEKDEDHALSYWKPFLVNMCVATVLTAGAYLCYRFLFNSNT
Procedure, shortened: (§1)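 pNPP hydrolysis in pH 7.0 buffer of 50 mM 3,3-dimethylglutarate, 1 mM EDTA, ionic strength 0.15 M with NaCl. Reaction started with enzyme and stopped after 2–3 min with 1 N NaOH. Nonenzymatic substrate hydrolysis subtracted via an enzyme-free control. Initial rates taken at eight pNPP levels (0.2–5 Km) at each of three fixed inhibitor concentrations to obtain the inhibition constant.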

[2] = molecular target: Dual specificity protein phosphatase 3 (Homo sapiens, UniProt P51452); experiment: Compound was evaluated for the inhibition constant against dual specificity phosphatase VHR; procedure, shortened: as §1
Sequence of Dual specificity protein phosphatase 3 (P51452 whole entry): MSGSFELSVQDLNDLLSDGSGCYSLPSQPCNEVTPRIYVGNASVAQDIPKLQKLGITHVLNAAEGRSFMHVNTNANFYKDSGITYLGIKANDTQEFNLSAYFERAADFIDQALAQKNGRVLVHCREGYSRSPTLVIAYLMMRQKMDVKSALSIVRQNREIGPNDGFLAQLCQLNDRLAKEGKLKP

Row | SMILES | Ki [1] [mM] | Ki [2] [mM]
1 | O=P(O)(O)COc1ccc(Cc2ccc(O)cc2)cc1 | 0.047 | 1.3
2 | O=P(O)(O)COc1cccc2c1ccc1ccccc12 | 0.41 | 0.57
3 | O=P(O)(O)COc1cccc2ccccc12 | 1.3 | 4.8
4 | O=C(O)Cc1ccc(OCP(=O)(O)O)cc1 | 1.1 | 2.6
5 | O=P(O)(O)COc1ccc2ccccc2c1 | 1.3 | 5.7
6 | O=P(O)(O)COc1ccccc1 [PHENOXYMETHYLPHOSPHONATE] | 3.3 | 26
